# UBC13 inh: blocks human UBC13 polyubiquitin chain formation. P61088. TR-FRET. inhibition, % at 20 µM. actives 0.47% (n = 330,000). AID 485273; in the data active = inhibition above about 45%, passing the limit was not always enough; inconclusive = no clear call, values can overlap the other calls
# Target sequence (P61088 whole entry, looked up): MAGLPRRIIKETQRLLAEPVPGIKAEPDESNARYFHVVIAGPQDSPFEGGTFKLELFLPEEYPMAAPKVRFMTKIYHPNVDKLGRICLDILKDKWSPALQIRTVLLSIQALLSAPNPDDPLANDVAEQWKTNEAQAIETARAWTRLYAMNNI
# MEKK2mut PB1 HTS: signal of MEK5 binding to mutant human MEKK2 PB1 domain. percent response, % at 10 µM. bead flow cytometry, Alexa488-MEK5 binding to MEKK2 mutant. actives 0.35% (n = 290,000); in the data active = percent response above about 24%, passing the limit was not always enough
# MEKK2 WT-MEK5: raises or lowers MEK5 binding to wildtype human MEKK2 PB1 domain; Q9Y2U5; bead flow cytometry, Alexa488-MEK5 binding to MEKK2 WT; actives lie on both sides; actives 1.1% (n = 290,000); binding response (% of control), % at 10 µM; in the data active = binding response below about 67% or above about 130%; inconclusive = no clear call, values can overlap the other calls; inactive = in between
# DSG3 Ab inh: human desmoglein-3 autoantibody binding inhibition; actives 0.48% (n = 310,000); DSG3-coupled beads, scFv-anti-DSG3-GFP binding, flow cytometry; stronger effect = lower value; binding (percent of control), % at 10 µM;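 active = binding more than 3 SD below its plate's average and above zero; inconclusive = below that plate limit but binding exactly zero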;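 note: hits lower antibody fragment binding to DSG3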
# Apaf1 inhib: blocks human Apaf-1 apoptosome activity | O14727 | reconstituted apoptosome caspase-3 activity, DEVD-Rh110 fluorescence | inhibition, % at 20 µM | actives 0.71% (n = 330,000) | AID 489030; active = inhibition of at least 40% at 20 µM;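 note: plate controls were DMSO wells for no effect and DEVD-CHO caspase inhibitor wells for full effect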
#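 Material: reconstituted apoptosome with Apaf-1, cytochrome c, caspase-9, procaspase-3, dATP. Technique: Rh110 fluorescence intensity. Buffer or medium: pH 7.5 Hepes buffer with CHAPS, BSA, DTT. Times: 30 min plus 50 min, RT.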
# MEKK3 PB1 HTS: MEKK3-MEK5 PB1 interaction, increase or decrease | Q99759 | bead-based flow cytometry, Alexa488-MEK5 binding to MEKK3; actives lie on both sides; 0 = blocked by unlabeled MEK5, 100 = vehicle | binding response (% of control), % at 10 µM | actives 1.4% (n = 290,000) | AID 1529;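 active = binding response more than 3 SD above or below the average of its plate-row segment, actives on both sides; inconclusive = wells at one plate position flagged as instrument error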;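 note: Alexa488 bead fluorescence after subtracting the streptavidin-only scavenger bead signal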
# MEKK2wt confirm: raises or lowers MEK5 binding to wildtype human MEKK2, retest; shares compounds with MEKK3 PB1 HTS; bead flow cytometry, Alexa488-MEK5 binding to MEKK2 WT; actives lie on both sides; binding response (% of control), % at 10 µM; actives 2.4% (n = 5,900); AID 1892; in the data active = binding response below about 16% or above about 210%; inactive = in between
# MEKK2mut confirm: signal of MEK5 binding to mutant human MEKK2, retest; AID 1893; actives 2% (n = 5,900); bead flow cytometry, Alexa488-MEK5 binding to MEKK2 mutant; shares compounds with MEKK3 PB1 HTS; percent response, % at 10 µM; in the data active = percent response mostly above about 71%, no sharp cut-off; inactive = mostly below about 38%;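 note: higher means compound restores mutant binding toward wildtype level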
# MEKK3 confirm: MEKK3-MEK5 PB1 inhibition, single concentration confirmation | actives 1.8% (n = 5,900) | bead flow cytometry, Alexa488-MEK5 binding to MEKK3; stronger effect = lower value | shares compounds with MEKK3 PB1 HTS | AID 1894 | binding response (% of control), % at 10 µM;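 active = binding response below 72% of control, or above a set upper limit, though filed actives all read lower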;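 note: 100% = DMSO only wells and 0% = binding blocked by excess unlabeled MEK5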
# The depositor's hits bear a star; ? = inconclusive; . = not tested or not shown; [ ] = dose if it differs, or a comment. Sampled rows, rich in hits. Any-hit rate of the full collection: about 3.2%.
SMILES,UBC13 inh,MEKK2mut PB1 HTS,MEKK2 WT-MEK5,DSG3 Ab inh,Apaf1 inhib,MEKK3 PB1 HTS,MEKK2wt confirm,MEKK2mut confirm,MEKK3 confirm
CCOC(=O)c1ccc(NS(C)(=O)=O)cc1,-3.7,5.0,108.0,.,1.6,107.0,.,.,.
CCOCCCNC(=O)C(NC(=O)c1ccc2c(c1)OCO2)c1ccccc1 (stereo unspecified),0.1,-14.0,54.0,.,-20.1,43.0*[inhibitor],105.0,2.0,105.0
CC(Nc1cc(N2CCNCC2)ccc1[N+](=O)[O-])c1ccccc1 (stereo unspecified),-25.7,4.0,132.0,106.2,5.9,163.0*,129.0,28.0,106.0
CCc1cc(C(=O)Nc2cc(S(=O)(=O)N3CCCCC3)ccc2N2CCN(C)CC2)sc1C,.,.,.,105.0,.,.,.,.,.
COCCn1c(SCc2ccc(F)cc2)nc2ccccc2c1=O,11.2,6.0,101.0,94.8,14.6,102.0,.,.,.
CC(C(=O)NCCS(=O)(=O)c1ccc(Cl)cc1)S(=O)(=O)c1ccccc1 (stereo unspecified),8.7,8.0,139.0,100.9,-9.7,152.0*,106.0,4.0,102.0
NCCCCCCNS(=O)(=O)c1cccc2c(Cl)cccc12,38.0,10.0,140.0*,105.8,23.5,116.0,112.0,2.0,98.0
CCNC(=O)CN(c1ccc(Oc2ccccc2)cc1)S(=O)(=O)c1ccccc1,-0.9,4.0,104.0,108.5,10.1,103.0,.,.,.
Cc1nc(-c2ccccn2)nc(SCC(=O)c2ccc(F)cc2)c1Cl,6.4,31.0,113.0,.,0.7,134.0*,103.0,-1.0,97.0
O=C(Nc1ccc(C2=NCCN2)cc1)c1ccc(Cl)c(C(=O)Nc2ccc(C3=NCCN3)cc2)c1,106.4*,34.0,144.0*,.,31.9,66.0*[inhibitor],130.0,12.0,102.0
CC1(C)CC(NC(=S)Nc2ccc(S(N)(=O)=O)cc2)CC(C)(C)N1,6.3,1.0,121.0,99.7,3.3,134.0*,110.0,6.0,101.0
Cc1cc2cc(CN(Cc3nnnn3C3CCCCC3)CC3CCCO3)c(=O)[nH]c2cc1C (stereo unspecified),-5.2,7.0,107.0,99.6,16.5,107.0,.,.,.
COCCn1c(SCc2ccc(OC)c(F)c2)nc2ccccc2c1=O,6.9,7.0,134.0,98.2,11.5,156.0*,101.0,2.0,103.0
S=c1[nH]nc(-c2ccc(Cl)cc2)n1-c1ccc2c(c1)OCCO2,1.4,1.0,109.0,80.2,1.5,197.0*,1.0*[inhibitor],-29.0,2.0*
OCCN1CCN(c2nc(-c3ccccc3O)nc3ccccc23)CC1,5.1,15.0,120.0,98.6,5.1,107.0,.,.,.
COc1ccc(Cl)cc1NC(=O)C[n+]1ccccc1,8.4,3.0,108.0,101.8,-8.1,105.0,.,.,.
Cc1cc(C)cc(NC(=O)COC(=O)c2cc(=O)[nH]c(=O)[nH]2)c1,34.7,3.0,106.0,108.2,3.4,104.0,.,.,.
CCOc1ccccc1NC(=O)NCc1cccnc1,-5.4,-16.0,49.0,100.0,1.6,43.0*[inhibitor],96.0,-5.0,99.0
O=C(CCCc1ccccc1)NCCS(=O)(=O)N1CCN(c2ccccc2)CC1,.,.,.,100.1,.,.,.,.,.
Nn1c(SCC(=O)NC2CCCC2)nnc1C(F)(F)F,.,.,.,103.7,.,.,.,.,.
O=S(=O)(c1ccc2c(c1)CCN2)N1CCCC1,-0.6,.,.,110.5,-10.0,.,.,.,.
Cc1c(NC(=O)C(C)Oc2ccc(Br)cc2Cl)c(=O)n(-c2ccccc2)n1C (stereo unspecified),0.7,.,.,117.5,5.2,.,.,.,.
COc1ccc(C(=O)CSc2nnc(NC(=O)C3CC(=O)N(c4ccccc4)C3)s2)cc1 (stereo unspecified),-8.6,1.0,105.0,80.8,13.9,136.0*,104.0,9.0,104.0
CCN(CC(O)Cn1c2ccccc2c2ccccc21)S(=O)(=O)c1ccc(C)cc1 (stereo unspecified),12.2,5.0,122.0,.,24.0,125.0*,108.0,-2.0,101.0
COC(=O)c1ccc(CN(c2ccccn2)S(=O)(=O)c2ccccc2)cc1,.,9.0,126.0,.,.,132.0*,94.0,-5.0,99.0
SMILES,UBC13 inh,MEKK2mut PB1 HTS,MEKK2 WT-MEK5,DSG3 Ab inh,Apaf1 inhib,MEKK3 PB1 HTS,MEKK2wt confirm,MEKK2mut confirm,MEKK3 confirm
O=C(Nc1ccc(N2CCOCC2)cc1)c1c(F)cccc1Cl,0.6,-12.0,90.0,102.5,2.3,105.0,.,.,.
COc1cccc(Nc2nc(NCC3CCCO3)c3ccccc3n2)c1 (stereo unspecified),42.2,20.0,144.0*,104.5,32.6,106.0,141.0,31.0,105.0
COc1cc(/C=C2\SC(=O)N(CCN)C2=O)ccc1OS(=O)(=O)c1cc(C)ccc1C,.,14.0,178.0*,116.7,.,97.0,191.0,54.0,110.0
CCn1ccnc1CNCc1ccc(OCC(O)CN(C)Cc2ccccc2)cc1 (stereo unspecified),1.3,34.0,138.0*,103.4,-12.2,102.0,118.0,23.0,104.0
CCOC(=O)CSc1cc(=O)n(CC)c2ccccc12,18.0,8.0,123.0,.,1.9,129.0*,100.0,3.0,103.0
Cc1cccc(NC(=O)CNC(=O)c2ccc(S(=O)(=O)NCc3ccco3)cc2)c1C,.,.,.,95.0,.,.,.,.,.
Cc1ccc(CN2C3CCCC2CC(NC(=O)c2ccc(C)cc2)C3)cc1 (stereo unspecified),12.8,52.0*,200.0*,92.0,-7.3,144.0*,116.0,18.0,101.0
Nn1c(SCc2ccccc2)nc2ccccc21,11.1,1.0,98.0,100.1,-1.2,100.0,.,.,.
O=C(Cn1cc(S(=O)(=O)N2CCN(c3ccccc3F)CC2)c2ccccc2c1=O)NCCCN1CCCCCC1,34.1,-45.0,7.0*[inhibitor],101.1,18.5,3.0*[inhibitor],124.0,13.0,105.0
CCC(/C=C1\Sc2ccc(OC)cc2N1CCO)=C\c1sc2ccc(OC)cc2[n+]1CCO,40.4,-27.0,1.0*[inhibitor],-40.3*,23.0,36.0*[inhibitor],1.0*[inhibitor],-35.0,39.0*
COc1cccc(C(=O)NC(=S)Nc2ccc(N(C)C)cc2)c1,9.5,2.0,106.0,101.0,7.8,141.0*,116.0,9.0,104.0
COCCn1nnnc1C(c1ccc(OC)cc1)N1CCN(c2ccccc2F)CC1 (stereo unspecified),-2.2,8.0,118.0,104.2,5.9,122.0*,112.0,3.0,102.0
O=C(Cn1cnc([N+](=O)[O-])n1)c1ccc(O)c(O)c1,2.3,1.0,101.0,95.8,-4.8,101.0,.,.,.
COc1ccc(Cl)cc1NC(=O)CN(C)C(=O)/C=C/c1ccco1,-6.5,.,.,.,5.9,.,.,.,.
